Results: ChEMBL document CHEMBL3865807, “Syntheses and photodynamic activity of some glucose-conjugated BODIPY dyes” (Eur J Med Chem, 2016)
Calls of active or inactive are those of the source. The calls are words filed in the database; no cut-off is given here.

Legend:
A549 [1] = test: Induction of apoptosis in human A549 cells assessed as pro-caspase 3 level at 2.5 uM preincubated for 1 hr followed by 0.77 mW/cm2 white light irradiation for 80 mins measured after 16 hrs by immunoblot analysis relative to control; format: functional
Procedure, shortened: (§1)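 Whole-cell extracts from A549 cells (1×10^6) treated with 0 or 2.5 µM compound, photo-exposed 80 min, lysed in Tris pH 7.4/NaCl/EDTA/Triton with protease inhibitors; 30 µg protein on 12% SDS-PAGE, nitrocellulose, milk block, caspase-3 antibody overnight 4 °C, HRP secondary, chemiluminescence; band ratio to normal control (=1) after loading-control normalisation.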

A549 [2] = test: Induction of morphological changes in human A549 cells assessed as cell shrinking up to 2.5 uM preincubated for 1 hr followed by 0.77 mW/cm2 white light irradiation for 80 mins measured after 24 hrs by phase contrast microscopy; format: functional, cell-based
Procedure, shortened: (§2)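 A549 cells (1×10^5/well) on coverslips given vehicle (0.1% DMSO) or compound (0.625, 1.25, 2.5 µM) for 1 h, then irradiated 80 min (0.77 mW/cm²); kept 24 h in regular medium and examined unstained by phase-contrast microscopy (40× objective); representative fields imaged; experiments done three times.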

[3] = Photocytotoxicity against human A549 cells assessed as decrease in cell viability preincubated for 1 hr followed by 0.77 mW/cm2 white light irradiation for 80 mins measured after 24 hrs by MTT assay; format: functional, cell-based; conditions: A549, light or radiation study
Procedure, shortened: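 IC50 from MTT: A549 cells (1×10^4/well) given graded compound concentrations 1 h in serum-free DMEM (vehicle ≤0.1% DMSO), washed, photo-exposed 80 min at 0.77 mW/cm², regular medium 24 h; MTT 0.5 mg/mL 6 h, A550; viability relative to vehicle control; four replicates, three experiments, mean ± SEM.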

[4] = Drug uptake in human A549 cells assessed as mean fluorescence intensity at 2.5 uM after 8 hrs by flow cytometry (reference value: 5.4 +/- 1.5); format: ADME, cell-based; conditions: a549, 8 h
[5] = Drug uptake in human L-132 cells assessed as mean fluorescence intensity at 2.5 uM after 2 hrs by flow cytometry (reference value: 4.6 +/- 1.2); format: ADME, cell-based; conditions: l132, 2 h
A549 [6] = test: Induction of apoptosis in human A549 cells assessed as pro-caspase 3 level at 2.5 uM preincubated for 1 hr followed by 0.77 mW/cm2 white light irradiation for 80 mins measured after 8 hrs by immunoblot analysis relative to control; format: functional; procedure, shortened: as §1
A549 [7] = test: Photocytotoxicity against human A549 cells assessed as decrease in cell viability at 500 to 5000 nM preincubated for 1 hr followed by 0.77 mW/cm2 white light irradiation measured after 24 hrs by MTT assay; format: functional, cell-based; conditions: TDE = time-dependent effect
Procedure, shortened: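 A549 cells (1×10^4/well), plated overnight, given compound for 1 h in serum-free medium, washed twice with PBS, irradiated 0.5, 1, 2 or 4 h at 0.77 mW/cm² (37 °C, 5% CO₂), then 24 h in regular medium; MTT 0.5 mg/mL for 6 h, formazan dissolved in 0.01 N HCl/10% SDS, A550.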

A549 [8] = test: Induction of morphological changes in human A549 cells assessed as cells with blebbing membranes up to 2.5 uM preincubated for 1 hr followed by 0.77 mW/cm2 white light irradiation for 80 mins measured after 24 hrs by phase contrast microscopy; format: functional, cell-based; procedure, shortened: as §2
A549 [9] = test: Induction of apoptosis in human A549 cells assessed as increase in caspase 9 activity at 2.5 uM preincubated for 1 hr followed by 0.77 mW/cm2 white light irradiation for 80 mins measured after 16 hrs in presence of caspase-9 inhibitor Z-LEHD-FMK by immunoblot analysis; format: functional, cell-based
A549 [10] = test: Induction of morphological changes in human A549 cells assessed as changes in cell outline preincubated for 1 hr followed by 0.77 mW/cm2 white light irradiation for 80 mins measured after 24 hrs by phase contrast microscopy; format: functional, cell-based; procedure, shortened: as §2
[11] = Drug uptake in cytoplasm of human A549 cells at 1 uM after 0.25 to 3 hrs by Hoechst 33342 staining based fluorescence microscopy; format: ADME, cell-based; conditions: a549, 1 µM
Procedure, shortened: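 A549 cells on coverslips loaded with dyes (1 µM) for 0.25, 0.5, 1, 2 or 3 h at 37 °C, washed, counterstained with Hoechst 33342 (10 µM), mounted in 70% glycerol; red dye and blue nuclear fluorescence imaged by fluorescence microscopy (40×) and overlaid.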

A549 [12] = test: Photocytotoxicity in human A549 cells assessed as decrease in cell survival at 2.5 uM preincubated for 1 hr followed by 0.77 mW/cm2 white light irradiation for 80 mins measured after 24 hrs in presence of caspase 9 inhibitor Z-LEHD-FMK by MTT assay; format: functional, cell-based
Procedure, shortened: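 Cells pre-incubated 1 h with caspase-9 inhibitor Z-LEHD-FMK (20 µM), then compound 2.5 µM for 1 h and light 80 min (0.77 mW/cm²); viability at 24 h by MTT; five replicates, mean ± SEM.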

[13] = Drug uptake in endoplasmic reticulum of human A549 cells at 100 nM measured up to 4 hrs by ER-Tracker green staining based confocal microscopy; format: ADME, cell-based; conditions: a549, 4 h, 0.1 µM
Procedure, shortened: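 Overnight-seeded A549 cells loaded with dye (100 nM), incubation periods 0.5-4 h tested, then ER-Tracker Green (500 nM) or MitoTracker Green (100 nM) for 30 min at 37 °C; washed, confocal imaging: trackers ex 488/em 500-530 nm, dye ex 543/em 560-640 nm; overlap of images judged.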

A549 [14] = test: Induction of apoptosis in human A549 cells assessed as decrease in pro-caspase 3 level at 2.5 uM preincubated for 1 hr followed by in 0.77 mW/cm2 white light irradiation for 80 mins by immunoblot analysis; format: functional, cell-based; conditions: TDE = time-dependent effect; procedure, shortened: as §1
[15] = Drug uptake in human A549 cells assessed as mean fluorescence intensity at 2.5 uM after 2 hrs by flow cytometry (reference value: 5.4 +/- 1.5); format: ADME, cell-based; conditions: a549, 2 h
A549 [16] = test: Induction of apoptosis in human A549 cells assessed as increase in caspase 3 activity at 2.5 uM preincubated for 1 hr followed by 0.77 mW/cm2 white light irradiation for 80 mins measured after 16 hrs by colorimetric method relative to control; format: functional
Procedure, shortened: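 A549 cells (1×10^6) given compound 2.5 µM for 1 h, then light 80 min; caspase activities measured at 16 h in whole-cell extracts with kits, colorimetric for caspase-3 and fluorimetric for caspase-8; untreated photo-exposed cells as control; five replicates, mean ± SEM.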

[17] = Drug uptake in human L-132 cells assessed as mean fluorescence intensity at 2.5 uM after 16 hrs by flow cytometry (reference value: 4.6 +/- 1.2); format: ADME, cell-based; conditions: l132, 16 h
A549 [18] = test: Induction of apoptosis in human A549 cells assessed as accumulation at subG1 phase at 5 to 50 uM preincubated for 1 hr followed by 0.77 mW/cm2 white light irradiation for 80 mins measured after 24 hrs by propidium iodide staining based flow cytometry relative to control; format: functional
Procedure, shortened: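 Cells exposed 1 h to compound (5-50 µM; vehicle 0.1% DMSO), washed, then irradiated (0.77 mW/cm²) for 0, 30 or 80 min; after serum addition kept 24 h. PI/RNase A staining in hypotonic 0.1% citrate-0.1% Triton X-100, 30 min, 37 °C; sub-G1 peak by flow cytometry, debris gated out, ≥2×10^4 cells; five replicates, mean ± SEM.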

CCC1=C(C)C2=C(C)c3c(C)c(CC)c(C)n3[B-](F)(F)[N+]2=C1/C=C/c1ccc(O[C@H]2O[C@H](CO)[C@@H](O)[C@H](O)[C@H]2O)cc1
fold change (FC) (A549 [1]): 0.6 | Activity (A549 [2]): Active | IC50 [3]: 2700 nM | Flu intensity [4]: 49.4 to 58.4 | Flu intensity [5]: 63.5 | fold change (FC) (A549 [6]): 0.8 | Activity (A549 [7]): Tde | Activity (A549 [8]): Active | Activity (A549 [9]): Active | Activity (A549 [10]): Dose-dependent effect | Drug uptake [11]: Active | Activity (A549 [12]): Active | Drug uptake [13]: Active | Activity (A549 [14]): Tde | Flu intensity [15]: 95.3 to 98.5 | fold change (FC) (A549 [16]): 2.9 | Flu intensity [17]: 41.5 | fold change (FC) (A549 [18]): 5 - 6
